This note sets out measurements from ChEMBL document CHEMBL1132433, “6-Substituted 2-oxo-2H-1-benzopyran-3-carboxylic acid as a core structure for specific inhibitors of human leukocyte elastase” (J Med Chem, 1999).

Assay [1] addresses T1, Neutrophil elastase (Homo sapiens) (UniProt P08246).
T1 sequence (whole entry): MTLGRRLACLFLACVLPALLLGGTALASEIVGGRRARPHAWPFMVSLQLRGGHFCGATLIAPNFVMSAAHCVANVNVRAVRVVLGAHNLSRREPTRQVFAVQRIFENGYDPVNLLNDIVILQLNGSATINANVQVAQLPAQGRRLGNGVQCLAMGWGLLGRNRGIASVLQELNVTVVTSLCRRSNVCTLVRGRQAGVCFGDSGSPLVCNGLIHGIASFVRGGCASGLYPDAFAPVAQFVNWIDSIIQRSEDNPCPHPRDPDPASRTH
Nature of the assay: Evaluated for the kinetic parameter Ki/KI(1/M.1/S) by its ability to inhibit the HLE(Human Leukocyte Elastase) enzyme [ki(se-1) andKi(uM)]. Put shortly: (§1)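 HLE, active-site titrated, assayed with MeO-Suc-AAPV-p-NA in 0.1 M Hepes, 0.5 M NaCl, 0.1% Tween 80, pH 8.0, 10% DMSO, 25 °C. Preincubation method ([HLE]0 20 nM, [I]0 1-10 µM) or progress curves (30 nM enzyme, [S]0 100 µM, [I]0 0.05-70 µM), 405 nm. Constants reflect the initial inactivation step. ki, KI fitted.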

Assay [2] deals with Chymotrypsinogen A (Bos taurus) (UniProt P00766). Nature of the assay: Compound was evaluated for the kinetic parameter Ki/KI(1/M.1/S) by its ability to inhibit the Alpha-CT (Bovine alpha-chymotrypsin) enzyme[ki(se-1) andKi(uM)].
Assay [3] deals with T1, Neutrophil elastase (Homo sapiens). Description: Evaluation of kinetic parameter Ki/KI(1/M.1/S) by its ability to inhibit the HLE(Human Leukocyte Elastase) enzyme. The gist of the method:
as §1

The target of assay [4] is Prothrombin (Homo sapiens) (UniProt P00734). Description: Evaluation of kinetic parameter Ki/KI(1/M.1/S) by its ability to inhibit human thrombin. Put shortly: (§2)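 Human thrombin, active-site titrated, with chromogenic substrate S-2238 in 0.01 M Hepes, 0.01 M Tris, 0.1 M NaCl, 0.1% PEG6000, pH 7.5, 10% DMSO, 25 °C. Preincubation method ([THR]0 1.45 nM, [I]0 1-10 µM) or progress curves ([THR]0 0.58 nM, [S]0 10 µM, [I]0 1-14 µM), absorbance at 405 nm. ki and KI fitted; ki/KI = kobs/[I] at low inhibitor.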

Assay [5] concerns the target Chymotrypsinogen A (Bos taurus) (UniProt P00766). Description: Evaluation of kinetic parameter Ki/KI(1/M.1/S) by its ability to inhibit the Alpha-CT (Bovine alpha-chymotrypsin) enzyme; No inactivation at 10 uM.
Assay [6] has as its target T1, Neutrophil elastase (Homo sapiens). Description: Compound was evaluated for the kinetic parameter Ki/KI(1/M.1/S) by its ability to inhibit the HLE(Human Leukocyte Elastase) enzyme; No inactivation at 10 uM. Put shortly: as §1
Assay [7] addresses Prothrombin (Homo sapiens) (UniProt P00734). Nature of the assay: Compound was evaluated for the kinetic parameter Ki/KI(1/M.1/S) by its ability to inhibit human thrombin. The gist of the method: as §2
In assay [8] the target is Chymotrypsinogen A (Bos taurus) (UniProt P00766). Nature of the assay: Compound was evaluated for the kinetic parameter Ki/KI(1/M.1/S) by its ability to inhibit the Alpha-CT (Bovine alpha-chymotrypsin) enzyme [ki(se-1) andKi(uM)].
Assay [9] has the same target. Nature of the assay: Evaluation of kinetic parameter Ki/KI(1/M.1/S) by its ability to inhibit the Alpha-CT (Bovine alpha-chymotrypsin) enzyme.
Assay [10] shares this target. Description: Compound was evaluated for the kinetic parameter Ki/KI(1/M.1/S) by its ability to inhibit the Alpha-CT (Bovine alpha-chymotrypsin) enzyme.

Each structure is given as a SMILES string.

`O=C(Oc1cccnc1Br)c1cc2cc(CCl)ccc2oc1=O`: the results for the Ki/KI in [1] and in assay [2] were 3000 M⁻¹ s⁻¹ and 2700 M⁻¹ s⁻¹, respectively.
For the compound `CCCC(=O)OCc1ccc2oc(=O)c(C(=O)Oc3cncc(Cl)c3)cc2c1`, the Ki/KI is 72700 M⁻¹ s⁻¹ in [3], “No inactivation” in assay [4] and “No inactivation” in [5].
For the compound `O=C(Nc1cccnc1Cl)c1cc2cc(CCl)ccc2oc1=O`, the Ki/KI result in assay [6] and in assay [5] was “No inactivation” each time.
On to `CC(=O)OCc1ccc2oc(=O)c(C(=O)Oc3cncc(Cl)c3)cc2c1`, for which the results for the Ki/KI in [3], in assay [4] and in [5] were 107000 M⁻¹ s⁻¹, “No inactivation” and “No inactivation”, respectively.
On to `NCc1ccc2oc(=O)c(C(=O)Oc3cncc(Cl)c3)cc2c1`, for which the Ki/KI in [3] is 9100 M⁻¹ s⁻¹; in [4], “No inactivation”; in [5], “No inactivation”.
With `O=C(Oc1cncc(Cl)c1)c1cc2cc(CCl)ccc2oc1=O`, the Ki/KI came to 64600 M⁻¹ s⁻¹ in assay [1], 200 M⁻¹ s⁻¹ in [7] and 31000 M⁻¹ s⁻¹ in assay [8].
As to `O=C(Oc1cncc(Cl)c1)c1cc2cc(Br)ccc2oc1=O`, the Ki/KI in [3] was 58000 M⁻¹ s⁻¹; in assay [5] it was “No inactivation”.
Take `CCC(=O)OCc1ccc2oc(=O)c(C(=O)Oc3cncc(Cl)c3)cc2c1`: the results for the Ki/KI in assay [3], in [4] and in [5] were 62000 M⁻¹ s⁻¹, “No inactivation” and “No inactivation”, respectively.
Regarding `O=C(Oc1cccnc1[N+](=O)[O-])c1cc2cc(CCl)ccc2oc1=O`, the values for the Ki/KI in [3] and in [9] were 4000 M⁻¹ s⁻¹ and 4500 M⁻¹ s⁻¹, respectively.
For `O=C(Oc1cncc(Cl)c1)c1cc2ccccc2oc1=O`, the values for the Ki/KI in assay [3], in assay [4] and in assay [5] were 32800 M⁻¹ s⁻¹, “No inactivation” and “No inactivation”, respectively.
For `O=C(Oc1ccc(Cl)cn1)c1cc2cc(CCl)ccc2oc1=O`, the Ki/KI was 110 M⁻¹ s⁻¹ in assay [3], “No inactivation” in assay [4] and 2500 M⁻¹ s⁻¹ in assay [9].
On to `Cc1ccc2oc(=O)c(C(=O)Oc3cncc(Cl)c3)cc2c1`, for which the Ki/KI was 32500 M⁻¹ s⁻¹ in assay [3], “No inactivation” in [4] and “No inactivation” in assay [5].
`O=C(Nc1cccnc1)c1cc2cc(CCl)ccc2oc1=O`: in [6], the Ki/KI entry is “No inactivation”.
Turning to `COc1ccc(NC(=O)c2cc3cc(CCl)ccc3oc2=O)cn1`, the Ki/KI entry in assay [6] and in assay [5] was “No inactivation” throughout.
For the compound `Cc1cccc(OC(=O)c2cc3cc(CCl)ccc3oc2=O)n1`, the results for the Ki/KI in assay [3], in [4] and in assay [9] were 200 M⁻¹ s⁻¹, “No inactivation” and 3300 M⁻¹ s⁻¹, respectively.
For `Cc1ccc(OC(=O)c2cc3cc(CCl)ccc3oc2=O)cn1`, the results for the Ki/KI result in [6], in assay [4] and in [9] were “No inactivation”, “No inactivation” and 1000 M⁻¹ s⁻¹, respectively.
As to `O=C(Oc1cccc(Cl)n1)c1cc2cc(CCl)ccc2oc1=O`, the Ki/KI amounted to 26000 M⁻¹ s⁻¹ in [3], 7200 M⁻¹ s⁻¹ in assay [7] and 107000 M⁻¹ s⁻¹ in assay [9].
Regarding `O=C(Oc1ccccn1)c1cc2cc(CCl)ccc2oc1=O`, the Ki/KI in assay [3] was 420 M⁻¹ s⁻¹; in [7], 240 M⁻¹ s⁻¹; in [9] it was 1670 M⁻¹ s⁻¹.
On to `O=C(Oc1cccnc1Cl)c1cc2cc(CCl)ccc2oc1=O`, for which the Ki/KI amounted to 3310 M⁻¹ s⁻¹ in [3] and 4300 M⁻¹ s⁻¹ in [9].
Turning to `Cc1cncc(OC(=O)c2cc3cc(CCl)ccc3oc2=O)c1`, the values for the Ki/KI in assay [3], in assay [4] and in [9] were 1000 M⁻¹ s⁻¹, “No inactivation” and 2500 M⁻¹ s⁻¹, respectively.
Consider `Cc1ccc(OC(=O)c2cc3cc(CCl)ccc3oc2=O)c([N+](=O)[O-])n1`, for which the figures for the Ki/KI entry in assay [6] and in [9] were “No inactivation” and 1500 M⁻¹ s⁻¹, respectively.
As for `O=C(Oc1ccccc1)c1cc2cc(CCl)ccc2oc1=O`, the figures for the Ki/KI in assay [3], in assay [7] and in assay [10] were 23 M⁻¹ s⁻¹, 200 M⁻¹ s⁻¹ and 100000 M⁻¹ s⁻¹, respectively.
For `CC(C)(C)C(=O)OCc1ccc2oc(=O)c(C(=O)Oc3cncc(Cl)c3)cc2c1`, the Ki/KI in assay [3] is 95500 M⁻¹ s⁻¹; in [4], “No inactivation”; in assay [5] it was “No inactivation”.
As to `CC(C)C(=O)OCc1ccc2oc(=O)c(C(=O)Oc3cncc(Cl)c3)cc2c1`, the results for the Ki/KI in [3], in assay [4] and in assay [5] were 45000 M⁻¹ s⁻¹, “No inactivation” and “No inactivation”, respectively.
As to `O=C(Oc1cccnc1)c1cc2cc(CCl)ccc2oc1=O`, the values for the Ki/KI in assay [1], in assay [4] and in assay [8] were 770 M⁻¹ s⁻¹, “No inactivation” and 14800 M⁻¹ s⁻¹, respectively.
Take `Cc1ccnc(OC(=O)c2cc3cc(CCl)ccc3oc2=O)c1`: the results for the Ki/KI in assay [3], in assay [7] and in assay [9] were 300 M⁻¹ s⁻¹, 3900 M⁻¹ s⁻¹ and 5950 M⁻¹ s⁻¹, respectively.
